ChEMBL document CHEMBL1287782, “Design, synthesis, and characterization of BK channel openers based on oximation of abietane diterpene derivatives” (Bioorg Med Chem, 2010)

Molecular target: Calcium-activated potassium channel subunit alpha-1 (Homo sapiens) (UniProt Q12791)
Experiment: Activation of human BK alpha channel expressed in CHO-K1 cells assessed as ionic current at 30 uM by patch clamp electrophysiological assay relative to control
Assay type: cell-based
How it was run: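 Automated population patch clamp (64-hole PPC) on CHO-K1 cells stably expressing hBKα. Internal (mM): 140 KCl, 1.0 MgCl2, 20 HEPES, pH 7.25–7.3. External (mM): 137 NaCl, 4.0 KCl, 1.0 MgCl2, 2.0 CaCl2, 10 glucose, 20 HEPES, pH 7.4. Cells suspended in external solution with 20 µM BAPTA-AM before loading. Step to +100 mV from holding potential; current at 30 µM compound as % of drug-free control; n = 8.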

Chain of Calcium-activated potassium channel subunit alpha-1 (Homo sapiens) (Q12791 whole entry): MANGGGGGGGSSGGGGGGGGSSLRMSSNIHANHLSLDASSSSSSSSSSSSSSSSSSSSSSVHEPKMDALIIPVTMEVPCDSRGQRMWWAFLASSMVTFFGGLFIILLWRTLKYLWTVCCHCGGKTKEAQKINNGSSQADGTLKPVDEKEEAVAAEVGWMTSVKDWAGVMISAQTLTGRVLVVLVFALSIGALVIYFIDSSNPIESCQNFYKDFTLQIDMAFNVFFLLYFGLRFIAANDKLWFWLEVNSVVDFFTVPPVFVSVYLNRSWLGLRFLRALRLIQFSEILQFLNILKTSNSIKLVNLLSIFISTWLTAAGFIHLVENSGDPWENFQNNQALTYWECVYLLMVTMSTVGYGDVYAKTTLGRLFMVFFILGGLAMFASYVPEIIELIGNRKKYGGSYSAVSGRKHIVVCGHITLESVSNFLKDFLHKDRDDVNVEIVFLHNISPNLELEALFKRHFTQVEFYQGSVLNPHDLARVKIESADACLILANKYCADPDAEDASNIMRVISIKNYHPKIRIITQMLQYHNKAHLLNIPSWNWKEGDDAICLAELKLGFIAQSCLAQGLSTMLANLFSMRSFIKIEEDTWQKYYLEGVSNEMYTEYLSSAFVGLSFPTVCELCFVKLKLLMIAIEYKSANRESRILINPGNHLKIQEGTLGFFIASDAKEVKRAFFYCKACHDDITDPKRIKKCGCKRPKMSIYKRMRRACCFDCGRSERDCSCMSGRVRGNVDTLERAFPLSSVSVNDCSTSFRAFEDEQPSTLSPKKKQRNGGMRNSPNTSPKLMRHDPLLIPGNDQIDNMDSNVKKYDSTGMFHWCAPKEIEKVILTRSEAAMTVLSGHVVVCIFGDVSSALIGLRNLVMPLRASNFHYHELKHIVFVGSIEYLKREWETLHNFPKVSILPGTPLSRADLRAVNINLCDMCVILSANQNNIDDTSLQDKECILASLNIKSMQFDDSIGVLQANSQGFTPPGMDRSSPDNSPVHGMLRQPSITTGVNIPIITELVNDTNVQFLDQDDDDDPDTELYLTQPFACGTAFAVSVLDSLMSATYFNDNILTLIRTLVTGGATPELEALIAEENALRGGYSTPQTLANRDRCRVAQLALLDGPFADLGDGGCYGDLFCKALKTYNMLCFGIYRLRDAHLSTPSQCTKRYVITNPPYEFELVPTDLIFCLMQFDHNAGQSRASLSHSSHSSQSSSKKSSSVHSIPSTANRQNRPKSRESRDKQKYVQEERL

Row | Compound | Activity
1 | CO/N=C1\C[C@H]2[C@](C)(C(=O)O)CCC[C@]2(C)c2ccc(C(C)C)cc21 | 153%
2 | C=CCO/N=C1\C[C@H]2[C@@](C)(C(=O)O)CCC[C@]2(C)c2cc(OCCCc3ccccc3)ccc21 | 160%
3 | CC(C)c1ccc2c(c1)/C(=N/OCc1ccccc1)C[C@H]1[C@](C)(C(=O)O)CCC[C@]21C | 123%
4 | CCCCCCCO/N=C1\C[C@H]2[C@](C)(C(=O)O)CCC[C@]2(C)c2cc(Cl)c(C(C)C)c(Cl)c21 | 111%
5 | CCCO/N=C1\C[C@H]2[C@](C)(C(=O)O)CCC[C@]2(C)c2cc(Cl)c(C(C)C)c(Cl)c21 | 192%
6 | CC(C)c1ccc2c(c1)/C(=N/O)C[C@H]1[C@](C)(C(=O)O)CCC[C@]21C | 121%
7 | CO/N=C1\C[C@H]2[C@@](C)(C(=O)O)CCC[C@]2(C)c2cc(OCCCc3ccccc3)ccc21 | 151%
8 | C#CCO/N=C1\C[C@H]2[C@](C)(C(=O)O)CCC[C@]2(C)c2cc(Cl)c(C(C)C)c(Cl)c21 | 261%
9 | C#CCO/N=C1\C[C@H]2[C@@](C)(C(=O)O)CCC[C@]2(C)c2cc(OCCCc3ccccc3)ccc21 | 166%
10 | CCO/N=C1\C[C@H]2[C@](C)(C(=O)O)CCC[C@]2(C)c2cc(Cl)c(C(C)C)c(Cl)c21 | 212%
11 | C[C@]1(C(=O)O)CCC[C@]2(C)c3cc(OCCCc4ccccc4)ccc3/C(=N/O)C[C@@H]12 | 134%
12 | CC(C)c1c(Cl)cc2c(c1Cl)/C(=N/OCC1CCCCC1)C[C@H]1[C@](C)(C(=O)O)CCC[C@]21C | 129%
13 | CO/N=C1\C[C@H]2[C@](C)(C(=O)O)CCC[C@]2(C)c2cc(Cl)c(C(C)C)c(Cl)c21 | 213%
14 | C[C@]1(C(=O)O)CCC[C@]2(C)c3cc(OCCCc4ccccc4)ccc3/C(=N/OCCCc3ccccc3)C(O)[C@@H]12 (some centres not stated) | 107%
15 | CC(C)c1c(Cl)cc2c(c1Cl)C(=O)C[C@H]1[C@](C)(C(=O)O)CCC[C@]21C | 124%
16 | CC(C)c1cc2c(cc1Br)[C@@]1(C)CCC[C@@](C)(C(=O)O)[C@@H]1C/C2=N\O | 162%
17 | CO/N=C1\C[C@H]2[C@](C)(C(=O)O)CCC[C@]2(C)c2cc(Br)c(C(C)C)cc21 | 216%
18 | CC(C)c1c(Cl)c(Cl)c2c(c1Cl)/C(=N/O)C[C@H]1[C@](C)(C(=O)O)CCC[C@]21C | 229%
19 | CC(C)c1ccc2c(c1)/C(=N/OCCCc1ccccc1)C[C@H]1[C@](C)(C(=O)O)CCC[C@]21C | 143%

Row | Compound | Activity
20 | CO/N=C1\C[C@H]2[C@](C)(C(=O)O)CCC[C@]2(C)c2c(Cl)c(Cl)c(C(C)C)c(Cl)c21 | 235%
21 | C=CCO/N=C1\C[C@H]2[C@](C)(C(=O)O)CCC[C@]2(C)c2cc(Cl)c(C(C)C)c(Cl)c21 | 297%
22 | CC(C)c1cc2c(cc1Br)[C@@]1(C)CCC[C@@](C)(C(=O)O)[C@@H]1CC2=O | 166%
23 | CC(C)=CCO/N=C1\C[C@H]2[C@](C)(C(=O)O)CCC[C@]2(C)c2cc(Cl)c(C(C)C)c(Cl)c21 | 126%
24 | C=CCO/N=C1\C[C@H]2[C@](C)(C(=O)O)CCC[C@]2(C)c2cc(Br)c(C(C)C)cc21 | 237%
25 | CC(C)c1c(Cl)cc2c(c1Cl)/C(=N/OCc1ccccc1)C[C@H]1[C@](C)(C(=O)O)CCC[C@]21C | 151%
26 | CC(C)CCO/N=C1\C[C@H]2[C@](C)(C(=O)O)CCC[C@]2(C)c2cc(Cl)c(C(C)C)c(Cl)c21 | 145%
27 | C[C@]1(C(=O)O)CCC[C@]2(C)c3cc(OCCCc4ccccc4)ccc3/C(=N/OCCCc3ccccc3)C[C@@H]12 | 134%
28 | CC(C)=CCO/N=C1\C[C@H]2[C@@](C)(C(=O)O)CCC[C@]2(C)c2cc(OCCCc3ccccc3)ccc21 | 138%
29 | CC(C)c1ccc2c(c1)C(=O)C[C@H]1[C@](C)(C(=O)O)CCC[C@]21C | 100%
30 | C#CCO/N=C1\C[C@H]2[C@](C)(C(=O)O)CCC[C@]2(C)c2ccc(C(C)C)cc21 | 142%
31 | CC(C)O/N=C1\C[C@H]2[C@](C)(C(=O)O)CCC[C@]2(C)c2cc(Cl)c(C(C)C)c(Cl)c21 | 184%
32 | CC(C)c1c(Cl)cc2c(c1Cl)/C(=N/OCC1CC1)C[C@H]1[C@](C)(C(=O)O)CCC[C@]21C | 181%
33 | CO/N=C1/c2ccc(OCCCc3ccccc3)cc2[C@@]2(C)CCC[C@](C)(C(=O)O)[C@@H]2C1O (some centres not stated) | 125%
34 | C[C@]1(C(=O)O)CCC[C@]2(C)c3cc(OCCCc4ccccc4)ccc3/C(=N/OCc3ccccc3)C[C@@H]12 | 152%
35 | CC(C)c1c(Cl)cc2c(c1Cl)/C(=N/O)C[C@H]1[C@](C)(C(=O)O)CCC[C@]21C | 137%
36 | C=CCO/N=C1\C[C@H]2[C@](C)(C(=O)O)CCC[C@]2(C)c2ccc(C(C)C)cc21 | 182%
37 | CO/N=C1\C[C@H]2[C@@](C)(C(=O)O)CCC[C@]2(C)c2cc(O)ccc21 | 103%
